In ChEMBL document CHEMBL4017505 (J Med Chem, 2017):
Activity calls are given as the source filed them. The calls are words filed in the database; no cut-off is given here.

Key:
[1] = test system: Mus musculus; test: Antinociceptive activity in sc dosed CD-1 mouse assessed as inhibition of acetic acid-induced writhing treated 30 mins prior to test followed by acetic acid challenge measured for 10 mins starting 5 mins post acetic acid challenge; type: functional
Outline: (§1)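 Male CD1 mice (30–35 g, 6–8 weeks) given compound or saline sc at 10 μL/g. […] ED50 by Litchfield–Wilcoxon from dose–response. Doses expressed as salts; ≥5 mice per group, each used once.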

[2] = test system: Mus musculus; test: Antinociceptive activity in CD-1 mouse assessed as inhibition of acetic acid-induced writhing at 5 mg/kg, sc treated 30 mins prior to test followed by acetic acid challenge measured for 10 mins starting 5 mins post acetic acid challenge in presence of KOP receptor antagonist nor-BNI; type: functional, organism-based
Outline: (§2)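 Writhing test in male CD1 mice: nor-BNI 20 mg/kg sc given 24 h before sc test compound. Acetic acid 0.6% ip at 25 min after compound; writhes counted for 10 min. Inhibition calculated as % reduction against saline controls. ≥5 mice per group.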

[3] = test system: Mus musculus; test: Toxicity in CD-1 mouse assessed as motor impairment at 10 to 20 mg/kg, sc treated 30 mins prior to test by rotarod test; type: organism-based; details: in vivo, 0.5 h
[4] = test system: Mus musculus; test: Toxicity in CD-1 mouse assessed as motor impairment at 5 to 10 mg/kg, sc treated 30 mins prior to test by rotarod test; type: organism-based; details: in vivo, 0.5 h
[5] = test system: Mus musculus; test: Antinociceptive activity in CD-1 mouse assessed as inhibition of acetic acid-induced writhing at […], sc treated 30 mins prior to test followed by acetic acid challenge measured for 10 mins starting 5 mins post acetic acid challenge in presence of KOP receptor antagonist nor-BNI; type: functional, organism-based
[6] = test system: Mus musculus; test: Toxicity in CD-1 mouse assessed as motor impairment at 5 mg/kg, sc treated 30 mins prior to test by rotarod test; type: organism-based; details: in vivo, 0.5 h
[7] = biological target: Kappa-type opioid receptor (Homo sapiens) (UniProt P41145); test: Agonist activity at human kappa opioid receptor expressed in CHO cell membranes after 60 mins by [35S]GTPgammaS binding assay relative to U69,593; type: functional
Sequence of Kappa-type opioid receptor (Homo sapiens) (P41145 whole entry): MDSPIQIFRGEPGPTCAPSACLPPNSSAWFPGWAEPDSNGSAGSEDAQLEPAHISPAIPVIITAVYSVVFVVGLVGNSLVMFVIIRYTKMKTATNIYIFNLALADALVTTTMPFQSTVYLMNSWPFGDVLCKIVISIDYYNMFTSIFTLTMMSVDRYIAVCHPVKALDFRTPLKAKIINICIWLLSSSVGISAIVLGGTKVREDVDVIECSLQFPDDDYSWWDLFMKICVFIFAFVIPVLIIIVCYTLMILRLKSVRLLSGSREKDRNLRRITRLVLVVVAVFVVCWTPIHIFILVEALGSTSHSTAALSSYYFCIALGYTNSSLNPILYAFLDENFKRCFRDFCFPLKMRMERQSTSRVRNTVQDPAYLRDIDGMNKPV
Outline: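 Membranes (8–15 μg) from CHO cells stably expressing human KOP, in 20 mM HEPES, 10 mM MgCl2, 100 mM NaCl, pH 7.4. Incubated with 0.05 nM [35S]GTPγS, 10 μM GDP and graded compound for 60 min at 25 °C. Nonspecific binding with 10 μM GTPγS; basal binding without ligand. Filtered and counted. Efficacy given as % stimulation relative to U69,593. Duplicates, ≥3 experiments.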

[8] = test system: Mus musculus; test: Toxicity in CD-1 mouse assessed as motor impairment at 7.5 mg/kg, sc treated 30 mins prior to test by rotarod test; type: organism-based; details: in vivo, 0.5 h
[9] = test system: Mus musculus; test: Toxicity in CD-1 mouse assessed as motor impairment at 15 mg/kg, sc treated 30 mins prior to test by rotarod test; type: organism-based; details: in vivo, 0.5 h
[10] = test system: Mus musculus; test: In vivo antagonist activity at kappa opioid receptor in CD-1 mouse assessed as reversal of U50,488-induced inhibition of acetic acid-mediated writhing at 10 mg/kg, sc treated 15 mins prior to U50,488 measured for 10 mins starting 5 mins post acetic acid challenge; type: functional, organism-based
Outline: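 Male CD1 mice received test compound 10 mg/kg sc, then U50,488 2 mg/kg sc 15 min later. Acetic acid 0.6% ip given 25 min after U50,488 dosing; writhes counted for 10 min. Compared with saline controls. ≥5 mice per group, sc volume 10 μL/g.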

[11] = test system: Mus musculus; test: Antinociceptive activity in CD-1 mouse assessed as inhibition of acetic acid-induced writhing at 10 mg/kg, sc treated 30 mins prior to test followed by acetic acid challenge measured for 10 mins starting 5 mins post acetic acid challenge; type: functional, organism-based; outline: as §1
[12] = biological target: Kappa-type opioid receptor (Homo sapiens) (UniProt P41145)
[13] = test system: Mus musculus; test: Antinociceptive activity in CD-1 mouse assessed as inhibition of acetic acid-induced writhing at 1 mg/kg, sc treated 30 mins prior to test followed by acetic acid challenge measured for 10 mins starting 5 mins post acetic acid challenge in presence of KOP receptor antagonist nor-BNI; type: functional, organism-based; outline: as §2
[14] = test system: Mus musculus; test: Toxicity in CD-1 mouse assessed as motor impairment at […], sc treated 30 mins prior to test by rotarod test; type: organism-based; details: in vivo, 0.5 h

Row | SMILES | inhibition [1] | Efficacy [7] | further results
1 | Oc1cccc(CCN(CCc2ccccc2)CC2CC2)c1 | Dose-dependent effect |  | inhibition [2]: inactive; Activity [3]: Non-Toxic
2 | Oc1ccc(CCN(CCc2cccc(O)c2F)CC2CCC2)cc1 | Dose-dependent effect |  | 
3 | Oc1cccc(CCN(CCc2cccc(O)c2)CC2CCC2)c1 | Dose-dependent effect |  | 
4 | Oc1cccc(CCN(CCc2ccccc2)CC2CCC2)c1 |  |  | Activity [4]: Non-Toxic
5 | Cl.Oc1cccc(CCN(CCc2ccccc2)CC2CCCCC2)c1 | Dose-dependent effect |  | inhibition [5]: inactive; Activity [6]: Non-Toxic
6 | c1ccc(CCN(CCc2ccccc2)CC2CCC2)cc1 |  | 91.9% | 
7 | Oc1cccc(CCN(CCc2cccc(O)c2)CC2CC2)c1 | Dose-dependent effect |  | 
8 | Oc1cccc(CCN(CCc2cccc(O)c2)CC2CCCC2)c1 | Dose-dependent effect | 80.4% | 
9 | Oc1cccc(CCN(CCc2ccccc2)Cc2ccccc2)c1 | Dose-dependent effect | 79.5% | 
10 | Cl.Oc1cccc(CCN(CCc2ccccc2)CC2CCCCC2)c1F | Dose-dependent effect | 88.9% | Activity [8]: Non-Toxic
11 | CC(C)CCN(CCc1ccccc1)CCc1cccc(O)c1 | Dose-dependent effect |  | 
12 | Oc1cccc(CCN(CCc2cccc(O)c2)CC2CCCCC2)c1 | Dose-dependent effect | 91.1% | 
13 | CC(C)CCN(CCc1cccc(O)c1)CCc1cccc(O)c1 | Dose-dependent effect |  | 
14 | Oc1ccc(CCN(CCc2cccc(O)c2)CC2CCC2)cc1 | Dose-dependent effect |  | 
15 | Oc1cccc(CCN(CCc2cccc(O)c2F)CC2CCC2)c1 | Dose-dependent effect |  | 
16 | C=CCN(CCc1ccc(O)cc1)CCc1cccc(O)c1 |  | 29.8% | 
17 | Cl.Oc1cccc(CCN(CCc2ccccc2)CC2CCC2)c1F | Dose-dependent effect | 66.1% | Activity [9]: Non-Toxic
18 | Oc1ccc(CCN(CCc2cccc(O)c2)CC2CCCCC2)cc1 | Dose-dependent effect | 84.3% | 
19 | Oc1ccc(CCN(CCc2cccc(O)c2)CC2CC2)cc1 |  |  | inhibition [10]: Active; inhibition [11]: inactive; Ke [12]: 24.3 nM
20 | Cl.Oc1cccc(CCN(CCc2ccccc2)CC2CCCC2)c1 | Dose-dependent effect | 82.8% | inhibition [13]: inactive; Activity [14]: Non-Toxic
